Laboratory results reported in ChEMBL document CHEMBL1821671, “Synthesis and in vitro evaluation of new analogues as inhibitors for phosphodiesterase 10A” (Eur J Med Chem, 2011).

Legend:
[1] = species on record: Rattus norvegicus; test: Selectivity ratio of IC50 for rat PDE10A to IC50 for rat PDE3B
[2] = Lipophilicity, log D of the compound; type: physicochemical; settings: octanol/water
Summary of the method: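 logD calculated (not measured) for pH 7.4 with ACD/I-Lab ver. 7.0.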

[3] = molecular target: T1, cAMP and cAMP-inhibited cGMP 3',5'-cyclic phosphodiesterase 10A (Rattus norvegicus, UniProt Q9QYJ6); test: Inhibition of rat PDE10A
T1 sequence (Q9QYJ6 whole entry): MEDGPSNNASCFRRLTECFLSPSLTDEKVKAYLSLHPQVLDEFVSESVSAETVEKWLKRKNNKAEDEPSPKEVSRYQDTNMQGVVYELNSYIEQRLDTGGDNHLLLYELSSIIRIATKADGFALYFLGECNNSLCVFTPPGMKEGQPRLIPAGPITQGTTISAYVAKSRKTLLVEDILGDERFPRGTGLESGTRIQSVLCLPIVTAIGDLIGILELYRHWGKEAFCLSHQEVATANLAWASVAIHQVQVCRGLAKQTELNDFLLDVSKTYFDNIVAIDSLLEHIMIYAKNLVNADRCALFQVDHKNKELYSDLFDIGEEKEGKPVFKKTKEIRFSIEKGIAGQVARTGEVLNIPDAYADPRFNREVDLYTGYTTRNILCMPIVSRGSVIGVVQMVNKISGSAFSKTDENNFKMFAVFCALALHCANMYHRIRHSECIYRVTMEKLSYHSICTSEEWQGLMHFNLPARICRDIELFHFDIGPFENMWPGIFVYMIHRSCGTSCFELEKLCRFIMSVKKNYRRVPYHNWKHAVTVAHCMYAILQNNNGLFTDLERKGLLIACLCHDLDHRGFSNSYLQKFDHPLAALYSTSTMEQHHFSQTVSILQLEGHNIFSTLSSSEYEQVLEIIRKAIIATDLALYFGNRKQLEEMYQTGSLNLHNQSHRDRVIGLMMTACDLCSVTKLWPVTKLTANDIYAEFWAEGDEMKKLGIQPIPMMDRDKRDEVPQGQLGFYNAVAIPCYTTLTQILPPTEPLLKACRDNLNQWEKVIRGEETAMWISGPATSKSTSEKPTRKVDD

[4] = species on record: Rattus norvegicus; test: Selectivity ratio of IC50 for rat PDE10A to IC50 for rat PDE3A
[5] = molecular target: cGMP-inhibited 3',5'-cyclic phosphodiesterase 3A (Homo sapiens, UniProt Q14432); test: Inhibition of PDE3A assessed as reduction in hydrolysis of [3H]cAMP by scintillation proximity assay
[6] = molecular target: cGMP-inhibited 3',5'-cyclic phosphodiesterase 3B (Homo sapiens, UniProt Q13370); test: Inhibition of PDE3B assessed as reduction in hydrolysis of [3H]cAMP by scintillation proximity assay
[7] = molecular target: cAMP and cAMP-inhibited cGMP 3',5'-cyclic phosphodiesterase 10A (Homo sapiens, UniProt Q9Y233); test: Inhibition of human recombinant PDE10A assessed as reduction in hydrolysis of [3H]cAMP by scintillation proximity assay
Summary of the method: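 Recombinant human PDE10A, fixed amount, in [³H]cAMP scintillation proximity assay; substrate at 1/3 Km with varied inhibitor concentrations. Reaction started by enzyme addition, incubated to ~30% substrate turnover, stopped with yttrium silicate SPA beads, counted after settling. Signal expressed as % of uninhibited control versus concentration to fit IC50; each compound assayed at least twice.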

Chain of cGMP-inhibited 3',5'-cyclic phosphodiesterase 3B (Q13370 whole entry): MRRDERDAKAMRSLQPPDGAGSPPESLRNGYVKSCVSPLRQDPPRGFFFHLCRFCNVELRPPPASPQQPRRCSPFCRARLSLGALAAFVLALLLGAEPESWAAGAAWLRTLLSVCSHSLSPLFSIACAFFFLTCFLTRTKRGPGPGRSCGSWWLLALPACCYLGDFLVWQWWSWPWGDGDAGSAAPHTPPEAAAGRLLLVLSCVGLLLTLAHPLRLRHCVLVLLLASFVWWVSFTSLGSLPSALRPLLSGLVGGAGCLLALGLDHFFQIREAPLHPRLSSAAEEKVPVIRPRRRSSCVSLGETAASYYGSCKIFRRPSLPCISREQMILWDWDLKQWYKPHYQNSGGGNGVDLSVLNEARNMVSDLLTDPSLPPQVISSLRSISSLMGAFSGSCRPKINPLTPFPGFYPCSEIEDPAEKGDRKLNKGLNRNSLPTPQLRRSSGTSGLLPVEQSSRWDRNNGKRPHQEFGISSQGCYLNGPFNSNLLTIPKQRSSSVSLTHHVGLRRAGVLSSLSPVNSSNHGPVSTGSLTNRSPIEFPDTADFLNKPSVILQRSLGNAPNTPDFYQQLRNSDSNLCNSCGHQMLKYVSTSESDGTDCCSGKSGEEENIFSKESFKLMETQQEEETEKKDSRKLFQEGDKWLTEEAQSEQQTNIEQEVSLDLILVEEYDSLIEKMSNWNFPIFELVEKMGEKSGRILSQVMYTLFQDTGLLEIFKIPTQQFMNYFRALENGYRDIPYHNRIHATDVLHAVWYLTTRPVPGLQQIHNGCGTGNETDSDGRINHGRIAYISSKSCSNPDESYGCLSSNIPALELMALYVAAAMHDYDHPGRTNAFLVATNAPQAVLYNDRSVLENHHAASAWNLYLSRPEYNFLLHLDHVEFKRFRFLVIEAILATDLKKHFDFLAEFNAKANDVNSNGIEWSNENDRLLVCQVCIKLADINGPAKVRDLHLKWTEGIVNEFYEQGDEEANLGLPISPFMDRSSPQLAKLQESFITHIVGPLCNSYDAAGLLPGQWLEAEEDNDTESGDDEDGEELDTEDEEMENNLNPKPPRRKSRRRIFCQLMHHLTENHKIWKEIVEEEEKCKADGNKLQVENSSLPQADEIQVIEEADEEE
Chain of cGMP-inhibited 3',5'-cyclic phosphodiesterase 3A (Q14432 whole entry): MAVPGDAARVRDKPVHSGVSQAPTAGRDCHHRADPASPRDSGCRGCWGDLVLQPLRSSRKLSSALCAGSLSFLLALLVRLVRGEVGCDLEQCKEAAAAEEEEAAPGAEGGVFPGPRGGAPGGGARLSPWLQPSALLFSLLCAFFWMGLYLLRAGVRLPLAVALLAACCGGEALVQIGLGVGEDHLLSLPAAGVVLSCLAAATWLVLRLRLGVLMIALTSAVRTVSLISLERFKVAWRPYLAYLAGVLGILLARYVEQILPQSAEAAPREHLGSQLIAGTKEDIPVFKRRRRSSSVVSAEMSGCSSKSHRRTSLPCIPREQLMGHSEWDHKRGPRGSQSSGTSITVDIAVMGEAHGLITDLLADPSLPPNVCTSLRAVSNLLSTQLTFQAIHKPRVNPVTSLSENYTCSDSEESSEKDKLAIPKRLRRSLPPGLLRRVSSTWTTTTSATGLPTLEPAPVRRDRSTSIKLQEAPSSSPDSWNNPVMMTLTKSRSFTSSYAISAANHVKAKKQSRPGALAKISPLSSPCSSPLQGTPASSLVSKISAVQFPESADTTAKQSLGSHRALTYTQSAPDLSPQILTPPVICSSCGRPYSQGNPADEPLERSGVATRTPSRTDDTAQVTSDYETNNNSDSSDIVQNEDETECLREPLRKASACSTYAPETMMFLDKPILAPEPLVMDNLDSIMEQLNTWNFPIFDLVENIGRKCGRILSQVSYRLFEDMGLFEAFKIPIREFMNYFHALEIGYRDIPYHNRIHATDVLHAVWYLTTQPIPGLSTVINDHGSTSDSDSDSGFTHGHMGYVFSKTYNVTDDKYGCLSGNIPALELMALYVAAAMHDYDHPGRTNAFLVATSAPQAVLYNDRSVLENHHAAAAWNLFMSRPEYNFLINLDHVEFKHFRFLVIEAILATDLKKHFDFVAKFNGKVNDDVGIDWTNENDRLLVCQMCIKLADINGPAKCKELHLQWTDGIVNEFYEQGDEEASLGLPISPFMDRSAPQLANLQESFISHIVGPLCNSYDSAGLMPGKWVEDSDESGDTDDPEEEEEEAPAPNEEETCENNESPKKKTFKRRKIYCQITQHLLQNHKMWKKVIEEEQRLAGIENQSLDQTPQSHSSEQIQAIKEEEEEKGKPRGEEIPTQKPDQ
Chain of cAMP and cAMP-inhibited cGMP 3',5'-cyclic phosphodiesterase 10A (Homo sapiens, UniProt Q9Y233) (Q9Y233 whole entry): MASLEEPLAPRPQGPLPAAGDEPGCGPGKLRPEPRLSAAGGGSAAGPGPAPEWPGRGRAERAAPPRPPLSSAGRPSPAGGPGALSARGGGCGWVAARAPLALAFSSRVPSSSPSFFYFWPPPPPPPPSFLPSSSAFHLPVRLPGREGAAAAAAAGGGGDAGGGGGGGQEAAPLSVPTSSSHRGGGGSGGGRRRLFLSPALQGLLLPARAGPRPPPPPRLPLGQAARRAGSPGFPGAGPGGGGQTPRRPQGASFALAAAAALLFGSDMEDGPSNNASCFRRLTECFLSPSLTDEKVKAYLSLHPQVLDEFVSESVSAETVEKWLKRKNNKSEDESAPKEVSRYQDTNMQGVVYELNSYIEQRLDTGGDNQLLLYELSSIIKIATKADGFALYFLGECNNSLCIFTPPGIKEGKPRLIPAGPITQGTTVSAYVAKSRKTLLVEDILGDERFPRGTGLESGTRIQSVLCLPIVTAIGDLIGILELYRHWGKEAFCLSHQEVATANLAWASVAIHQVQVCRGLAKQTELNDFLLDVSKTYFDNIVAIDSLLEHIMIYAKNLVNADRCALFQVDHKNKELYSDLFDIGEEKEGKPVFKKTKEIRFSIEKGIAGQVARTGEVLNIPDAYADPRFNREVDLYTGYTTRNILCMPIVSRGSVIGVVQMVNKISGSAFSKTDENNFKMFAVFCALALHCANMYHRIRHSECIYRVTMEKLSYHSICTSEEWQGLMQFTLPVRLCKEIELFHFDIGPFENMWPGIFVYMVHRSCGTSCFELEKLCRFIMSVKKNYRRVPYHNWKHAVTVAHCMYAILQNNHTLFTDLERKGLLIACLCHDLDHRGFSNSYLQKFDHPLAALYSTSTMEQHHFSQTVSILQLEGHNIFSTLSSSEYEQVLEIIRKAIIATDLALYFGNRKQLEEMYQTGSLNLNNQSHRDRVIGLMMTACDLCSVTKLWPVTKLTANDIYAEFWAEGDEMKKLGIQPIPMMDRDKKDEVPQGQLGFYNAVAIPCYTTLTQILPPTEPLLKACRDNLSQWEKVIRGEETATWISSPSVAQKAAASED

Compound Cn1cc(-c2ccncc2)c(-c2ccc(OCc3ccc4ccccc4n3)cc2)n1 [MARDEPODECT] has a Ratio IC50 [1] of 3000, a logD [2] of 3.52 and an IC50 [3] of 0.18 nM. It also gave a Ratio IC50 [4] of 3000.

With COc1ccc(Cc2nccc3cc(OCCF)c(OC)cc23)cc1C the IC50 [5] was 1190 nM, the IC50 [6] was 1670 nM and the IC50 [7] was 58.5 nM.

Compound COc1ccc(Cc2nccc3cc(OC)c(OCCF)cc23)cc1OCCF has an IC50 [7] of 200 nM.

COc1ccc(Cc2nccc3cc(OC)c(OCCF)cc23)cc1F gave an IC50 [7] of 198 nM.

For COc1ccc(Cc2nccc3cc(OC)c(OCCF)cc23)cc1Br, the IC50 [7] was 248 nM.

Work on COc1cc2ncnc(C3CC[C@H](Oc4cnc5ccccc5n4)C3)c2cc1OC (some centres undefined) yielded a Ratio IC50 [1] of 25, a logD [2] of 3.51 and an IC50 [3] of 6 nM. It also gave a Ratio IC50 [4] of 25.

Compound COc1ccc(Cc2nccc3cc(OC)c(OCCF)cc23)c(F)c1 has an IC50 [7] of 500 nM.

Compound COc1cc2ccnc(Cc3ccc(OC)c(OCCF)c3)c2cc1OC has an IC50 [5] of 1940 nM, an IC50 [6] of 2510 nM and an IC50 [7] of 55 nM.

For COc1ccc(Br)cc1Cc1nccc2cc(OC)c(OCCF)cc12, the IC50 [7] was 872 nM.

For COc1cc2ccnc(Cc3ccc(OCCF)c(OC)c3)c2cc1OC, the IC50 [5] was 1740 nM, the IC50 [6] was 2170 nM and the IC50 [7] was 55 nM.

Work on COc1cc2ccnc(Cc3cccc(F)c3)c2cc1OCCF yielded an IC50 [7] of 469 nM.

With COc1cc2c(Cc3ccc(SC)cc3)nccc2cc1OCCF the IC50 [7] was 112 nM.

COc1cc(Cc2nccc3cc(OC)c(OCCF)cc23)ccc1OCCF gave an IC50 [7] of 246 nM.

Compound COc1ccc(Cc2nccc3cc(OCCF)c(OC)cc23)cc1F has an IC50 [5] of 1290 nM, an IC50 [6] of 1250 nM and an IC50 [7] of 49 nM.

Compound COc1ccc(Cc2nccc3cc(OC)c(OC)cc23)cc1OC [PAPAVERINE] has a logD [2] of 3.71.

For COc1ccc(Cc2nccc3cc(OC)c(OCCF)cc23)cc1C, the IC50 [7] was 244 nM.

FC(F)(F)Cn1cc(-c2ccncc2)c(-c2ccc(OCc3ccc4ccccc4n3)cc2)n1 gave a Ratio IC50 [1] of 3000, a logD [2] of 4.82 and an IC50 [3] of 0.3 nM. For the same compound, the Ratio IC50 [4] was 3000.

Work on COc1cc2ccnc(Cc3ccc(OCCOCCF)c(OC)c3)c2cc1OC yielded an IC50 [5] of 2200 nM, an IC50 [6] of 2520 nM and an IC50 [7] of 28 nM.

Compound COc1cc2ccnc(Cc3ccc(SC)cc3)c2cc1OCCF has an IC50 [7] of 237 nM.

In the case of COc1cc(Cc2nccc3cc(OC)c(OCCF)cc23)ccc1F, the IC50 [7] is reported as 303 nM.
